The results in this text go back to ChEMBL document CHEMBL1123397, “Antiarrhythmic activity of 17 beta-aminoestratrienes. Comparison of 3-ols and 3-acetates with the corresponding 3-(3-amino-2-hydroxypropyl) ethers” (1986).

Test [1] is filed under the species Mus musculus. Briefly: ED 50 value against aconitine-induced arrhythmias in mice. Format: functional. The gist of the method: (§1)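 Anaesthetised mice were given test compound intraperitoneally, then aconitine intravenously to induce arrhythmia. At least three doses were tested in separate groups (n = 6-10). ED50 is the dose raising the arrhythmogenic aconitine dose 50% above the control requirement.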

For test [2], the species on record is Cavia porcellus. Briefly: Concentration required to reduce maximum following frequencu (MFF) of isolated guinea pig atria by 25%. Format: functional. The gist of the method: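 Guinea pig left atria in an organ bath of Krebs solution at 35 °C, gassed with carbogen, electrically driven, isometric contractions recorded. Drugs added cumulatively; maximum following frequency determined 6 min after each concentration. Concentration reducing MFF by 25% (EC25) calculated from six preparations.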

Test [3] deals with Rattus norvegicus. Briefly: Effect on heart rate on 1 min post isoprenaline induced tachycardia in the anesthetized rat at 2.0 mg/kg dose. It is filed as functional. The gist of the method: (§2)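 Test drug or vehicle was given i.v., and isoprenaline (10 µg/kg) 14 min later. Heart rate was read from the lead II ECG just before drug, at 14 min (pre-isoprenaline) and 1 min after isoprenaline. Compared by Student's t test; 7–12 animals per group; mean ± SEM.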

The subject of test [4] is Rattus norvegicus. Briefly: Effect on heart rate before isoprenaline induced tachycardia in the anesthetized rat at 2 mg/kg dose. Format: functional. The gist of the method:
as §2

Test [5] relates to Rattus norvegicus. Briefly: Antagonism of Ventricular Fibrilloflutter (VF) evoked by coronary artery ligation in the rat measured at 2 mg/kg dose. Format: functional, Heart. The gist of the method:
(§3)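 Male Wistar rats, anaesthetised and artificially ventilated, with left thoracotomy; silk suture under main left coronary artery. After stabilization, test drug or vehicle i.v.; 14 min later isoprenaline 10 μg/kg; 1 min after that the ligature was tightened and VF incidence recorded over 30 min. Carotid pressure and lead II ECG monitored continuously. 7-12 animals per group.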

Test [6] relates to Rattus norvegicus. Briefly: Mean change in heart rate recorded 14 min after the administration of compound. It is filed as functional. The gist of the method:
as §2

In test [7] the test system is Rattus norvegicus. Briefly: Effect on heart rate after isoprenaline induced tachycardia in the anesthetized rat at 2 mg/kg dose. Format: functional. The gist of the method:
(§4)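 Same ligation protocol in anaesthetised male Wistar rats. Heart rate was taken from the lead II ECG at three points: just before i.v. drug or vehicle, 14 min after it (just before isoprenaline 10 μg/kg), and 1 min after isoprenaline. Pre vs post rates and isoprenaline responses vs controls were compared by Student's t test. Mean ± SEM of 7-12 observations.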

In test [8] the test system is Rattus norvegicus. Briefly: Effective dose that antagonized arrhythmias evoked by coronary artery ligation in the rat was measured at 2.0 mg/kg dose. It is filed as functional.
Test [9] is filed under the species Mus musculus. Briefly: ED 50 value against aconitine-induced arrhythmias in mice; IA is Inactive. It is filed as functional, organism-based. The gist of the method: as §1
Test [10] is filed under the species Rattus norvegicus. Briefly: Maximum increase in heart rate evoked by isoprenaline. It is filed as functional. The gist of the method: as §2
The species named for test [11] is Cavia porcellus. Briefly: Compound was tested for antiarrhythmic activity (time taken to reach 50% repolarization) in guinea pig atria at 4(ug/mL) concentration. It is filed as functional, Heart. The gist of the method: (§5)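 Guinea pig left atria pinned in a recording chamber, superfused with carbogen-gassed Krebs solution at 35 ± 0.5 °C and electrically stimulated. Transmembrane action potentials were recorded with conventional microelectrodes, giving RMP, AP height, APD50, APD90 and maximum rate of depolarization. Values are mean ± SEM from n cells across five preparations.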

For test [12], the species on record is Cavia porcellus. Briefly: Compound was tested for antiarrhythmic activity expressed as resting membrane potential (RMP) in guinea pig atria at 2 ug/mL concentration. Format: functional. The conditions noted are these: Heart. The gist of the method: as §5
For test [13], the system named is Rattus norvegicus. Briefly: Compound that antagonized arrhythmias evoked by coronary artery ligation in the rat was measured at 1.0 mg/kg dose. Format: functional. The gist of the method: as §3
Test [14] is filed under the species Cavia porcellus. Briefly: Compound was tested for antiarrhythmic activity (time taken to reach 90% repolarization) in guinea pig atria at 8(ug/mL) concentration. It is filed as functional, Heart. The gist of the method:
as §5

For test [15], the species on record is Cavia porcellus. Briefly: Compound was tested for antiarrhythmic activity (time taken to reach 90% repolarization) in guinea pig atria at 2(ug/mL) concentration. Format: functional, Heart. The gist of the method:
as §5

The species entered for test [16] is Cavia porcellus. Briefly: Compound was tested for antiarrhythmic activity (maximum rate of phase 0 depolarization- MRD) in guinea pig atria at 2(ug/mL) concentration. Format: functional, Heart. The gist of the method: as §5
Test [17] is filed under the species Cavia porcellus. Briefly: Compound was tested for antiarrhythmic activity (time taken to reach 90% repolarization) in guinea pig atria at 4(ug/mL) concentration. It is filed as functional, Heart. The gist of the method:
as §5

Test [18] is filed under the species Cavia porcellus. Briefly: Compound was tested for antiarrhythmic activity expressed as resting membrane potential (RMP) in guinea pig atria at 4 ug/mL concentration. It is filed as functional. Conditions: Heart. The gist of the method:
as §5

The species named for test [19] is Cavia porcellus. Briefly: Compound was tested for antiarrhythmic activity expressed as resting membrane potential (RMP) in guinea pig atria at 8 ug/mL concentration. The conditions noted are these: Heart. It is filed as functional. The gist of the method: as §5
For test [20], the species on record is Rattus norvegicus. Briefly: Maximum increase in heart rate evoked by isoprenaline. Format: functional. The gist of the method: as §2
The species named for test [21] is Cavia porcellus. Briefly: Compound was tested for antiarrhythmic activity (time taken to reach 50% repolarization) in guinea pig atria at 8(ug/mL) concentration. It is filed as functional, Heart. The gist of the method: as §5
The species entered for test [22] is Cavia porcellus. Briefly: Compound was tested for antiarrhythmic activity expressed as action potential height (AP) in guinea pig atria at 8(ug/mL) concentration. It is filed as functional, Heart. The gist of the method:
as §5

For test [23], the species on record is Cavia porcellus. Briefly: Compound was tested for antiarrhythmic activity (time taken to reach 50% repolarization) in guinea pig atria at 2(ug/mL) concentration. It is filed as functional, Heart. The gist of the method: as §5
Test [24] relates to Rattus norvegicus. Briefly: Compound was tested for antagonism of Ventricular Fibrilloflutter (VF) evoked by coronary artery ligation in the rat measured at 1 mg/kg dose. It is filed as functional, Heart. The gist of the method: as §3
The species entered for test [25] is Cavia porcellus. Briefly: Compound was tested for antiarrhythmic activity (maximum rate of phase 0 depolarization- MRD) in guinea pig atria at 8(ug/mL) concentration. Format: functional, Heart. The gist of the method:
as §5

In test [26] the test system is Rattus norvegicus. Briefly: Effect of teh compound on heart rate on 1 min post isoprenaline induced tachycardia in the anesthetized rat at 2.0 mg/kg dose. Format: functional. The gist of the method: as §4
The species entered for test [27] is Cavia porcellus. Briefly: Compound was tested for antiarrhythmic activity expressed as action potential height (AP) in guinea pig atria at 2(ug/mL) concentration. It is filed as functional, Heart. The gist of the method:
as §5

Test [28] is filed under the species Cavia porcellus. Briefly: Compound was tested for antiarrhythmic activity (maximum rate of phase 0 depolarization- MRD) in guinea pig atria at 4(ug/mL) concentration. It is filed as functional, Heart. The gist of the method: as §5
The species entered for test [29] is Cavia porcellus. Briefly: Compound was tested for antiarrhythmic activity expressed as action potential height (AP) in guinea pig atria at 4(ug/mL) concentration. Format: functional, Heart. The gist of the method: as §5
The test system of test [30] is Rattus norvegicus. Briefly: Effect on heart rate on 1 min post isoprenaline induced tachycardia in the anesthetized rat at 1.0 mg/kg dose. It is filed as functional. The gist of the method:
as §2

Test [31] relates to Rattus norvegicus. Briefly: Effect on heart rate before isoprenaline induced tachycardia in the anesthetized rat at 1 mg/kg dose. It is filed as functional. The gist of the method:
as §4

Test [32] has as its system Rattus norvegicus. Briefly: Effect on heart rate after isoprenaline induced tachycardia in the anesthetized rat at 1 mg/kg dose. Format: functional. The gist of the method: as §4

In brackets after ≈: the same amount, converted by molar mass. Activity calls are given as the source filed them. No cut-off for these calls is given here.

`CN(C)C1CC[C@H]2[C@@H]3CCc4cc(O)ccc4[C@H]3CC[C@]12C` (some centres not stated) gave a 50% effective dose (ED50) in [1] of 4.4 mg/kg. The compound further displayed an EC25 in test [2] of 1.65 µg/mL (≈ 5.51 µM).
As for `CNC1CC[C@H]2[C@@H]3CCc4cc(OCC(O)CNC(C)(C)C)ccc4[C@H]3CC[C@]12C` (some centres not stated), the Heart rate in test [3] came out at 335 beats min-1; in test [4], 387 beats min-1; in [7], 335 beats min-1. In addition, the VF in test [5] amounted to 0%. The EC25 in test [2] stood at 25.8 µg/mL (≈ 62.2 µM). Further, the Change in [6] is listed as -13.4%. Besides, in test [8], the ED50 at 2 mg/kg is below 2 mg/kg. In test [9], the ED50 result is “inactive”. The same compound returned an Increase in test [10] of 0%.
For the compound `CC(C)NCC(O)COc1ccc2c(c1)CC[C@@H]1[C@@H]2CC[C@]2(C)C(N(C)C)[C@H](O)C[C@@H]12` (some centres not stated), the APD50 turned out to be 20.7 ms in test [11], 19.5 ms in test [21] and 26 ms in test [23]. The Heart rate in [4] turned out to be 394 beats min-1; in test [7] it was 366 beats min-1; in test [26] it was 366 beats min-1. Further, the RMP was 71 mV in test [12], 70.4 mV in test [18] and 69.1 mV in [19]. In addition, the ED50 at 1 mg/kg in [13] is below 1 mg/kg. Also, the APD90 turned out to be 64.9 ms in [14], 69.8 ms in test [15] and 64.8 ms in test [17]. The MRD worked out at 139.5 V s-1 in [16], 139.3 V s-1 in [25] and 124 V s-1 in test [28]. In test [2], this compound registered a 25% effect concentration (EC25) of 13.7 µg/mL (≈ 31.8 µM). The Increase in test [20] is given as 0%. Further, the AP in test [22] was 79.5 mV; in [27] it was 83.8 mV; in test [29], 81.6 mV. In addition, the Change in test [6] is -7.1%. Besides, in test [9], the ED50 result is “inactive”. In [24], this compound gave a VF of 13%.
In turn, `CC(=O)Oc1ccc2c(c1)CC[C@@H]1[C@@H]2CC[C@]2(C)C(N(C)C)[C@H](O)C[C@@H]12` (some centres not stated) yielded a median effective dose (ED50) in [1] of 6.5 mg/kg. For the same compound, the 25% effect level in [2] (EC25) was put at 0.99 µg/mL (≈ 2.77 µM).
`CC(C)NCC(O)COc1ccc2c(c1)CC[C@@H]1[C@@H]2CC[C@]2(C)C(N(C)C)CC[C@@H]12` (some centres not stated): the Heart rate in test [30] is on record as 393 beats min-1; in test [31] it was 405 beats min-1; in test [32] it was 387 beats min-1. The VF was 14% in test [5] and 29% in test [24]. The same compound showed an EC25 in test [2] of 16.1 µg/mL (≈ 38.8 µM). Also, the Change in test [6] is -4.4%. In test [8], this compound had a 50% effective dose (ED50) at 2 mg/kg below 1 mg/kg. In test [9], the ED50 entry is “inactive”. The compound also showed an Increase in test [10] of 1.6%.
